MIC and IC50 data for seven molecules are collected here from ChEMBL document CHEMBL1138578, “Synthesis and antibacterial activity of nitroaryl thiadiazole-gatifloxacin hybrids” (Eur J Med Chem, 2009).

Test [1] relates to Staphylococcus aureus. As to the kind of experiment: Antibacterial activity against Staphylococcus aureus ATCC 25923 after 18 hrs by conventional agar dilution method. Format: functional. To be noted: ATCC 25923, 18 h. Put shortly:
(§1)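 Twofold dilutions in DMSO (1 mL) mixed into molten Mueller–Hinton agar (19 mL) at 50 °C. Inocula adjusted at 600 nm to about 0.5 McFarland (1.5 × 10⁸ CFU/mL), then diluted in 0.85% saline to 10⁷ CFU/mL. Plates spot-inoculated at 10⁴ CFU/spot and incubated 35–37 °C for 18 h. MIC is the lowest concentration giving no visible growth. DMSO-only control plates included.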
A general note: Agar dilution tests growth on a series of plates holding different concentrations.

The test system of test [2] is Staphylococcus epidermidis. The test is described as follows: Antibacterial activity against Staphylococcus epidermidis ATCC 4940 after 18 hrs by conventional agar dilution method. The class given is functional. To be noted: ATCC 4940, 18 h. Summed up: as §1
In test [3] the test system is Streptococcus pneumoniae. As to the kind of experiment: Antibacterial activity against Streptococcus pneumoniae ATCC 1240 after 18 hrs by conventional agar dilution method. Format: functional. To be noted: ATCC 1240, 18 h. Put shortly: as §1
Test [4] relates to Bacillus subtilis. The test is described as follows: Antibacterial activity against Bacillus subtilis ATCC 6051 after 18 hrs by conventional agar dilution method. The class given is functional. To be noted: ATCC 6051, 18 h. Summed up:
as §1

Test [5] has as its system Enterococcus faecalis. The test is described as follows: Antibacterial activity against Enterococcus faecalis NCTC 6013 after 18 hrs by conventional agar dilution method. Format: functional. The conditions noted are these: NCTC 6013, 18 h. Put shortly:
as §1

In test [6] the test system is Micrococcus luteus. The test is described as follows: Antibacterial activity against Micrococcus luteus ATCC 1110 after 18 hrs by conventional agar dilution method. The class given is functional. To be noted: ATCC 1110, 18 h. Put shortly:
as §1

Test [7] has as its system Escherichia coli. As to the kind of experiment: Antibacterial activity against Escherichia coli ATCC 25922 after 18 hrs by conventional agar dilution method. Format: functional. To be noted: ATCC 25922, 18 h. Summed up:
as §1

For test [8], the system named is Salmonella enterica subsp. enterica serovar Typhi str. CT18. The test is described as follows: Antibacterial activity against Salmonella typhi ATCC 19430 after 18 hrs by conventional agar dilution method. The class given is functional. To be noted: ATCC 19430, 18 h. Put shortly: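 Twofold dilutions in DMSO mixed into molten Mueller–Hinton agar at 50 °C. Inoculum adjusted at 600 nm to about 0.5 McFarland (1.5 ×10⁸ CFU/mL), then diluted in 0.85% saline to 10⁷ CFU/mL. Plates spot-inoculated at 10⁴ CFU/spot and incubated at 35–37 °C for 18 h. MIC taken as the lowest concentration with no visible growth. DMSO solvent control run at matching dilutions.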

Test [9] has as its system Shigella flexneri. As to the kind of experiment: Antibacterial activity against Shigella flexneri NCTC 8516 after 18 hrs by conventional agar dilution method. The class given is functional. To be noted: NCTC 8516, 18 h. Summed up: as §1
Test [10] has as its system Klebsiella pneumoniae. As to the kind of experiment: Antibacterial activity against Klebsiella pneumoniae ATCC 10031 after 18 hrs by conventional agar dilution method. The conditions noted are these: ATCC 10031, 18 h. The class given is functional. Put shortly: as §1
For test [11], the system named is Serratia marcescens. The test is described as follows: Antibacterial activity against Serratia marcescens PTCC 1111 after 18 hrs by conventional agar dilution method. Format: functional. The conditions noted are these: PTCC 1111, 18 h. Put shortly: as §1
Test [12] relates to Pseudomonas aeruginosa. As to the kind of experiment: Antibacterial activity against Pseudomonas aeruginosa ATCC 27853 after 18 hrs by conventional agar dilution method. Format: functional. The conditions noted are these: ATCC 27853, 18 h. Summed up: as §1
Test [13] can be described thus: Cytotoxicity against mouse NIH/3T3 cells after 72 hrs by MTT assay. Format: cell-based. To be noted: NIH3T3, 72 h. Summed up: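 Exponential-phase NIH/3T3 fibroblasts trypsinized and diluted in complete medium to 5 × 10⁴ cells/mL, then plated in 96-well plates. Serial compound dilutions added, each in triplicate, with cell-only wells as the viability control. Incubation 72 h, then MTT (5 mg/mL solution) added for 1 h and the medium replaced for colorimetric read-out.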
In general terms: Formazan colour is commonly taken as a measure of viable cells.

pIC50: −log10 of the molar value. Values after ≈ are worked out from the molar mass of the structure shown.

Turning to `COc1c(N2CCN(c3nnc(-c4ncc([N+](=O)[O-])n4C)s3)C(C)C2)c(F)cc2c(=O)c(C(=O)O)cn(C3CC3)c12` (stereo unspecified), the MIC – broadly, the lowest concentration that inhibits growth of the organism – in test [1] came to 0.0313 µg/mL (≈ 0.0535 µM); in test [2] it was 0.5 µg/mL (≈ 0.855 µM); in test [3] it was 1 µg/mL (≈ 1.71 µM); in test [4], 0.5 µg/mL (≈ 0.855 µM); in test [5], 4 µg/mL (≈ 6.84 µM); in [6], 2 µg/mL (≈ 3.42 µM). Further, the MIC in test [7] was 16 µg/mL (≈ 27.4 µM); in test [8], 0.25 µg/mL (≈ 0.428 µM); in [9] it was 1 µg/mL (≈ 1.71 µM); in [10], 0.5 µg/mL (≈ 0.855 µM); in test [11] it was 64 µg/mL (≈ 109 µM); in [12], greater than 64 µg/mL. Also, the pIC50 (as a rule, the IC50 on a negative log10 scale, so that one unit is a factor of ten) in test [13] was 3.61.
In the case of `COc1c(N2CCN(c3nnc(-c4ccc([N+](=O)[O-])s4)s3)C(C)C2)c(F)cc2c(=O)c(C(=O)O)cn(C3CC3)c12` (stereo unspecified), the minimum inhibitory concentration (MIC) in test [1] was 0.5 µg/mL (≈ 0.852 µM); in [2], 0.125 µg/mL (≈ 0.213 µM); in test [3] it was 0.25 µg/mL (≈ 0.426 µM); in test [4], 0.5 µg/mL (≈ 0.852 µM); in [5] it was 2 µg/mL (≈ 3.41 µM); in test [6], 4 µg/mL (≈ 6.82 µM). Besides, the MIC in [7] was 32 µg/mL (≈ 54.5 µM); in [8] it was 1 µg/mL (≈ 1.7 µM); in [9] it was 1 µg/mL (≈ 1.7 µM); in test [10], 16 µg/mL (≈ 27.3 µM); in test [11], 8 µg/mL (≈ 13.6 µM); in [12], greater than 64 µg/mL. In [13], this molecule had a negative logarithm of the IC50 (pIC50) of 3.61.
As to `COc1c(N2CCN(c3nnc(-c4ccc([N+](=O)[O-])o4)s3)C(C)C2)c(F)cc2c(=O)c(C(=O)O)cn(C3CC3)c12` (stereo unspecified), the MIC was determined as 0.125 µg/mL (≈ 0.219 µM) in test [1]; 0.0078 µg/mL (≈ 0.0137 µM) in test [2]; 0.25 µg/mL (≈ 0.438 µM) in test [3]; 0.0039 µg/mL (≈ 0.00684 µM) in [4]; 0.125 µg/mL (≈ 0.219 µM) in test [5]; 0.125 µg/mL (≈ 0.219 µM) in [6]. In addition, the minimum inhibitory concentration (MIC) in [7] is 1 µg/mL (≈ 1.75 µM); in test [8], 1 µg/mL (≈ 1.75 µM); in [9], 0.5 µg/mL (≈ 0.876 µM); in test [10], 1 µg/mL (≈ 1.75 µM); in [11] it was 8 µg/mL (≈ 14 µM); in test [12], greater than 64 µg/mL. Besides, the negative-log IC50 (pIC50) in [13] is 3.62.
On to `COc1c(N2CCN(c3nnc(-c4ccccc4[N+](=O)[O-])s3)C(C)C2)c(F)cc2c(=O)c(C(=O)O)cn(C3CC3)c12` (stereo unspecified), for which the minimal inhibitory concentration (MIC) in test [1] was determined as 32 µg/mL (≈ 55.1 µM); in test [2] it was 0.0625 µg/mL (≈ 0.108 µM); in [3], 0.25 µg/mL (≈ 0.431 µM); in test [4], 0.0625 µg/mL (≈ 0.108 µM); in test [5], 2 µg/mL (≈ 3.44 µM); in [6], 0.5 µg/mL (≈ 0.861 µM). Also, the MIC in [7] was 16 µg/mL (≈ 27.6 µM); in test [8], 16 µg/mL (≈ 27.6 µM); in test [9], 16 µg/mL (≈ 27.6 µM); in [10], 64 µg/mL (≈ 110 µM); in test [11] it was 16 µg/mL (≈ 27.6 µM); in test [12], greater than 64 µg/mL. This molecule also had a pIC50 in [13] of 3.77.
In the case of `COc1c(N2CCN(c3nnc(-c4ccc([N+](=O)[O-])cc4)s3)C(C)C2)c(F)cc2c(=O)c(C(=O)O)cn(C3CC3)c12` (stereo unspecified), the minimal inhibitory concentration (MIC) was determined as 32 µg/mL (≈ 55.1 µM) in test [1]; 0.0625 µg/mL (≈ 0.108 µM) in [2]; 0.0625 µg/mL (≈ 0.108 µM) in [3]; 0.0313 µg/mL (≈ 0.0539 µM) in test [4]; 1 µg/mL (≈ 1.72 µM) in [5]; 0.25 µg/mL (≈ 0.431 µM) in [6]. The MIC in test [7] is 16 µg/mL (≈ 27.6 µM); in test [8], 8 µg/mL (≈ 13.8 µM); in test [9], 8 µg/mL (≈ 13.8 µM); in [10], 64 µg/mL (≈ 110 µM); in test [11], 16 µg/mL (≈ 27.6 µM); in test [12] it was greater than 64 µg/mL. In test [13], this molecule gave a pIC50 of 3.65.
Regarding `COc1c(N2CCN(c3nnc(-c4cccc([N+](=O)[O-])c4)s3)C(C)C2)c(F)cc2c(=O)c(C(=O)O)cn(C3CC3)c12` (stereo unspecified), the MIC was greater than 64 µg/mL in test [1]; 0.0313 µg/mL (≈ 0.0539 µM) in [2]; 1 µg/mL (≈ 1.72 µM) in test [3]; 32 µg/mL (≈ 55.1 µM) in test [4]; greater than 64 µg/mL in test [5]; 1 µg/mL (≈ 1.72 µM) in [6]. Also, the MIC in test [7], in test [8], in [9], in test [10], in [11] and in [12] was greater than 64 µg/mL each time. For the same molecule, in test [13], the pIC50 is 3.79.
For `COc1c(N2CCNC(C)C2)c(F)cc2c(=O)c(C(=O)O)cn(C3CC3)c12` (stereo unspecified) [GATIFLOXACIN], the MIC came to 0.25 µg/mL (≈ 0.666 µM) in test [1]; 0.0625 µg/mL (≈ 0.166 µM) in [2]; 0.25 µg/mL (≈ 0.666 µM) in test [3]; 0.5 µg/mL (≈ 1.33 µM) in test [4]; 0.5 µg/mL (≈ 1.33 µM) in test [5]; 1 µg/mL (≈ 2.66 µM) in test [6]. Also, the MIC was determined as 1 µg/mL (≈ 2.66 µM) in test [7]; 0.0625 µg/mL (≈ 0.166 µM) in test [8]; 0.0625 µg/mL (≈ 0.166 µM) in test [9]; 0.5 µg/mL (≈ 1.33 µM) in test [10]; 0.5 µg/mL (≈ 1.33 µM) in [11]; 2 µg/mL (≈ 5.33 µM) in test [12]. The molecule also had a negative logarithm of the IC50 (pIC50) in test [13] of 3.22.
